Active and inactive are the calls of the source. No cut-off for these calls is given here.
Tests used:
[1] = target: Cyclin-dependent kinase 5 (Homo sapiens) (UniProt Q00535); assay: Binding affinity to wild-type human full length CDK5 (M1 to P292 residues) expressed in bacterial expression system assessed as residual binding level at 1 uM by Kinomescan method relative to control
In short: (§1)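 KINOMEscan competition binding against 468 purified kinases/mutants, test compound at 1 µM; residual binding relative to control.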

[2] = target: Eukaryotic translation initiation factor 2-alpha kinase 1 (Homo sapiens) (UniProt Q9BQI3); assay: Binding affinity to wild-type human partial length EIF2AK1 (Q147 to E603 residues) expressed in mammalian expression system assessed as residual binding level at 1 uM by Kinomescan method relative to control
[3] = target: Ephrin type-A receptor 5 (Homo sapiens) (UniProt P54756); assay: Binding affinity to wild-type human partial length EPHA5 (T627 to V930 residues) expressed in bacterial expression system assessed as residual binding level at 1 uM by Kinomescan method relative to control
[4] = target: Mitogen-activated protein kinase 1 (Homo sapiens) (UniProt P28482); assay: Binding affinity to wild-type human full length ERK2 (M1 to S360 residues) expressed in bacterial expression system assessed as residual binding level at 1 uM by Kinomescan method relative to control; in short: as §1
Chain of Mitogen-activated protein kinase 1 (Homo sapiens) (P28482 whole entry, the tested form may be a part): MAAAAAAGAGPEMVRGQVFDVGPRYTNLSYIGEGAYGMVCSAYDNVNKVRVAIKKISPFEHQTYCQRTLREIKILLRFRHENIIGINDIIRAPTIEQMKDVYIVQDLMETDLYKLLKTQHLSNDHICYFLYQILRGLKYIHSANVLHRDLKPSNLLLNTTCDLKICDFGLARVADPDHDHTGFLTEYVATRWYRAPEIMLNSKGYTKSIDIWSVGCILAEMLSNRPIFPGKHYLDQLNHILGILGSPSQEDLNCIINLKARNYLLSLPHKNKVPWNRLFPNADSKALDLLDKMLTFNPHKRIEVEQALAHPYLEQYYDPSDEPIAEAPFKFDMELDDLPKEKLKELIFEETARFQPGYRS

[5] = target: Mitogen-activated protein kinase 7 (Homo sapiens) (UniProt Q13164); assay: Binding affinity to wild-type human partial length ERK5 (M1 to A409 residues) expressed in bacterial expression system assessed as residual binding level at 1 uM by Kinomescan method relative to control
In short: (§2)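 Kinome-wide competition binding screen against a panel of 468 purified kinases/mutants, with the test compound at a single concentration of 1 μM. Read-out is the relative binding activity of each kinase in the presence of compound.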

[6] = target: LIM domain kinase 2 (Homo sapiens) (UniProt P53671); assay: Binding affinity to wild-type human full length LIMK2 (M1 to P638 residues) expressed in bacterial expression system assessed as residual binding level at 1 uM by Kinomescan method relative to control
In short: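 Single-concentration (1 μM) competition-binding screen run by KINOMEscan against a panel of 468 purified kinases and mutants. The read-out is the relative binding activity of the test compound to each kinase.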

[7] = target: MAP/microtubule affinity-regulating kinase 4 (Homo sapiens) (UniProt Q96L34); assay: Binding affinity to wild-type human partial length MARK4 (K29 to G340 residues) expressed in bacterial expression system assessed as residual binding level at 1 uM by Kinomescan method relative to control
[8] = target: Microtubule-associated serine/threonine-protein kinase 1 (Homo sapiens) (UniProt Q9Y2H9); assay: Binding affinity to wild-type human partial length MAST1 (S346 to V730 residues) expressed in mammalian expression system assessed as residual binding level at 1 uM by Kinomescan method relative to control
[9] = target: Myosin light chain kinase (Homo sapiens) (UniProt Q32MK0); assay: Binding affinity to wild-type human partial length MLCK (D488 to K800 residues) expressed in bacterial expression system assessed as residual binding level at 1 uM by Kinomescan method relative to control; in short: as §2
Chain of Myosin light chain kinase (Homo sapiens) (Q32MK0 whole entry, the tested form may be a part): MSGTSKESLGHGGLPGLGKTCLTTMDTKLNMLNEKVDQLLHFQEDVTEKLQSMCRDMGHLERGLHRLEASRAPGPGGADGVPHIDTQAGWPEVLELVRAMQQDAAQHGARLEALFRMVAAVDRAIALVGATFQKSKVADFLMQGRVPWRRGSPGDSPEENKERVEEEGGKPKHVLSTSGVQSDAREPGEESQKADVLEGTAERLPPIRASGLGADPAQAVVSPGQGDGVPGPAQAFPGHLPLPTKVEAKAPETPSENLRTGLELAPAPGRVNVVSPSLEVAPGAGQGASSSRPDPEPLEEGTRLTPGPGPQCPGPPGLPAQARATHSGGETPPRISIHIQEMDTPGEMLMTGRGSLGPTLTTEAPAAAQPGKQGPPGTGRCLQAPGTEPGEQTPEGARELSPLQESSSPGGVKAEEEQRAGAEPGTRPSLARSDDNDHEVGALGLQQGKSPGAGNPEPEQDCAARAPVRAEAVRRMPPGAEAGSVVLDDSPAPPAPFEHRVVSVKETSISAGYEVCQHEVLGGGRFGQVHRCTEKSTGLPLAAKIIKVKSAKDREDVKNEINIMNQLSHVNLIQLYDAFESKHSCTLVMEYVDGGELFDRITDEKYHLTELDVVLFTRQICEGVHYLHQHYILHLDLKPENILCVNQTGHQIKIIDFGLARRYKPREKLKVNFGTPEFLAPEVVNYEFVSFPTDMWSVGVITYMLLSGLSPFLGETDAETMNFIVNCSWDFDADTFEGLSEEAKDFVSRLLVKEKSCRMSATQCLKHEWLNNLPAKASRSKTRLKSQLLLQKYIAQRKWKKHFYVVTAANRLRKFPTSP

[10] = target: Serine/threonine-protein kinase OSR1 (Homo sapiens) (UniProt O95747); assay: Binding affinity to wild-type human full length OSR1 (M1 to S527 residues) expressed in mammalian expression system assessed as residual binding level at 1 uM by Kinomescan method relative to control
Chain of Serine/threonine-protein kinase OSR1 (Homo sapiens) (O95747 2-527 limits assumed): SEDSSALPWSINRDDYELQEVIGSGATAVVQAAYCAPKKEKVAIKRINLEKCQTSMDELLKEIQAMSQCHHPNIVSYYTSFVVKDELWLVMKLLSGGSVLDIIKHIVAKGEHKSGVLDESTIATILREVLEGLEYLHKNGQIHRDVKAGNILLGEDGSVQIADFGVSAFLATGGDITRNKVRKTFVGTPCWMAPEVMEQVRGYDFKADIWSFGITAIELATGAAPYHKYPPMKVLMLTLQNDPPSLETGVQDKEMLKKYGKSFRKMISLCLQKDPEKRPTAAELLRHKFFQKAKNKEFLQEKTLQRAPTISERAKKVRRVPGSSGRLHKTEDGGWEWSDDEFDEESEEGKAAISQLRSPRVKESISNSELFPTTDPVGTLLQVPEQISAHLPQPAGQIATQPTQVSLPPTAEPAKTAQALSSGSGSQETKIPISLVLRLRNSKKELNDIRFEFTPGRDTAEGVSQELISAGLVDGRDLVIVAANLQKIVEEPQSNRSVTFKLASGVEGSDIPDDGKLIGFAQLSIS
In short: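 Single-concentration KINOMEscan (DiscoverX) binding screen at 1 μM against a panel of 468 purified kinases and mutants. The read-out is binding relative to control.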

[11] = target: Serine/threonine-protein kinase PAK 1 (Homo sapiens) (UniProt Q13153); assay: Binding affinity to wild-type human partial length PAK1 (S149 to H545 residues) expressed in bacterial expression system assessed as residual binding level at 1 uM by Kinomescan method relative to control
[12] = target: Serine/threonine-protein kinase PAK 5 (Homo sapiens) (UniProt Q9P286); assay: Binding affinity to wild-type human partial length PAK7 (Y400 to H719 residues) expressed in bacterial expression system assessed as residual binding level at 1 uM by Kinomescan method relative to control
In short: (§3)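 KINOMEscan competition binding against a panel of 468 purified kinases/mutants, compound tested at 1 μM; readout is relative binding activity versus control.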

[13] = system: Phosphatidylinositol 4,5-bisphosphate 3-kinase catalytic subunit alpha isoform (Homo sapiens), P42336 [H1047Y]; assay: Binding affinity to human partial length PIK3CA H1047Y mutant (R108 to N1068 residues) expressed in mammalian expression system assessed as residual binding level at 1 uM by Kinomescan method relative to control
In short: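 Kinome-wide single-concentration binding screen (KINOMEscan) at 1 μM against a panel of 468 purified kinases and mutants. Read-out is relative binding of each kinase compared with control. Selectivity across the panel was summarised as an S(10) score.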

[14] = target: cGMP-dependent protein kinase 1 (Homo sapiens) (UniProt Q13976); assay: Binding affinity to wild-type human partial length PRKG1 (L339 to F686 residues) expressed in bacterial expression system assessed as residual binding level at 1 uM by Kinomescan method relative to control
[15] = target: Ribosomal protein S6 kinase alpha-6 (Homo sapiens) (UniProt Q9UK32); assay: Binding affinity to wild-type human partial length N-terminal RSK4 kinase domain 1 (M1 to E397 residues) expressed in mammalian expression system assessed as residual binding level at 1 uM by Kinomescan method relative to control
[16] = target: Serine/threonine-protein kinase Sgk1 (Homo sapiens) (UniProt O00141); assay: Binding affinity to wild-type human partial length SGK (I60 to L431 residues) expressed in mammalian expression system assessed as residual binding level at 1 uM by Kinomescan method relative to control
Chain of Serine/threonine-protein kinase Sgk1 (Homo sapiens) (O00141 whole entry, the tested form may be a part): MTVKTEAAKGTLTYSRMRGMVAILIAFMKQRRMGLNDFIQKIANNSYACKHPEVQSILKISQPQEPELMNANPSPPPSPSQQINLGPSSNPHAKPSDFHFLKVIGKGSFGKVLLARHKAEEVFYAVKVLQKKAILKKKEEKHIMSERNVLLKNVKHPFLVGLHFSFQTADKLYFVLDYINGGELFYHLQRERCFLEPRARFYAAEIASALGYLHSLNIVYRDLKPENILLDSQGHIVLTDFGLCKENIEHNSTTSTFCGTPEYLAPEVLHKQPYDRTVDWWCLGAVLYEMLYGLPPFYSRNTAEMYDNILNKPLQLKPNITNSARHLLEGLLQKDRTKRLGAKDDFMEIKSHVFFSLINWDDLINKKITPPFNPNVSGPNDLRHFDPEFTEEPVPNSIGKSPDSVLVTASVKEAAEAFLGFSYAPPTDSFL

[17] = target: NUAK family SNF1-like kinase 2 (Homo sapiens) (UniProt Q9H093); assay: Binding affinity to wild-type human partial length SNARK (P22 to A333 residues) expressed in mammalian expression system assessed as residual binding level at 1 uM by Kinomescan method relative to control
Chain of NUAK family SNF1-like kinase 2 (Homo sapiens) (Q9H093 whole entry, the tested form may be a part): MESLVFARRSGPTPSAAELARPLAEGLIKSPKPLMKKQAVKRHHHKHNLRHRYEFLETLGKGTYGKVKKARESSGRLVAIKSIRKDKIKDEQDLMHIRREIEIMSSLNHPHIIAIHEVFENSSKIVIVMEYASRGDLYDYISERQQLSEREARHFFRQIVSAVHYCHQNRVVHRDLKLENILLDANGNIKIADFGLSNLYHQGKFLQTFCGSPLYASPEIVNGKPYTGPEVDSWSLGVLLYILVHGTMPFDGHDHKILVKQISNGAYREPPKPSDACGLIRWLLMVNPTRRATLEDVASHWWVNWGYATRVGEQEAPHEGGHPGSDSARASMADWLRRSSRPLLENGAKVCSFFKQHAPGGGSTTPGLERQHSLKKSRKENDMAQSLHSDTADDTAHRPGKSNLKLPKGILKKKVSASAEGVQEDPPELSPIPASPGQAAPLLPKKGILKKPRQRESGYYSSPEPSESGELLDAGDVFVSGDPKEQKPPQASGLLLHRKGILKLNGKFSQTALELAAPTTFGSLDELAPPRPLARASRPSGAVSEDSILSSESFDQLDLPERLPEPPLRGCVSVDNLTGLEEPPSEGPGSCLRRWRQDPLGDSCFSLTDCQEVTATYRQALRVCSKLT

[18] = target: Serine/threonine-protein kinase TAO1 (Homo sapiens) (UniProt Q7L7X3); assay: Binding affinity to wild-type human partial length TAOK1 (M1 to A320 residues) expressed in mammalian expression system assessed as residual binding level at 1 uM by Kinomescan method relative to control
Chain of Serine/threonine-protein kinase TAO1 (Homo sapiens) (Q7L7X3 whole entry, the tested form may be a part): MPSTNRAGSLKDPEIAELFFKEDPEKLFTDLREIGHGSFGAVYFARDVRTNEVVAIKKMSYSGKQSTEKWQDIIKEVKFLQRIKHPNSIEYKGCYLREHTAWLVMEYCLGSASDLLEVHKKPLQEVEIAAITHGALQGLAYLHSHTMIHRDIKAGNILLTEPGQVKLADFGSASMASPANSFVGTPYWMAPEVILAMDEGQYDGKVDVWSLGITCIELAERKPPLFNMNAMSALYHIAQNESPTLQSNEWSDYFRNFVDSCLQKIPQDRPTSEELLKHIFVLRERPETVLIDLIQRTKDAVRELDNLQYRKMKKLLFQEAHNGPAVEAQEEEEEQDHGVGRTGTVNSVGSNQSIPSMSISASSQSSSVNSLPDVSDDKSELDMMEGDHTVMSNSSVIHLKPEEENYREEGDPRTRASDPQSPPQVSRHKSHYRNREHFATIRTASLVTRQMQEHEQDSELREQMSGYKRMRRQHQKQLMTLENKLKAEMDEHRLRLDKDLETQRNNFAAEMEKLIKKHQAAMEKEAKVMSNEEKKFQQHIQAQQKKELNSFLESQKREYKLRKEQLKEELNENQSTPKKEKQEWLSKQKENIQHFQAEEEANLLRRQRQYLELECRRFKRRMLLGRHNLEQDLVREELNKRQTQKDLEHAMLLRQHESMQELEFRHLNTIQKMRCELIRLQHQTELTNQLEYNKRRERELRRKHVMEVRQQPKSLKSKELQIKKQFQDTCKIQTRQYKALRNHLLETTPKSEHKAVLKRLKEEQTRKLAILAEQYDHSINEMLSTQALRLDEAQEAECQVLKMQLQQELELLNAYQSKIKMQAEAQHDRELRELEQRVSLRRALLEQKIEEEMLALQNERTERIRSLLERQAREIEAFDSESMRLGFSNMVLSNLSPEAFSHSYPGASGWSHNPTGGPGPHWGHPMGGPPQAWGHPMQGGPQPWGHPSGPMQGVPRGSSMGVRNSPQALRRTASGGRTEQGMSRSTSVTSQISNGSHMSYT

[19] = target: NT-3 growth factor receptor (Homo sapiens) (UniProt Q16288); assay: Binding affinity to wild-type human partial length TRKC (Q531 to G825 residues) expressed in mammalian expression system assessed as residual binding level at 1 uM by Kinomescan method relative to control; in short: as §3
Chain of NT-3 growth factor receptor (Homo sapiens) (Q16288 32-839 limits assumed): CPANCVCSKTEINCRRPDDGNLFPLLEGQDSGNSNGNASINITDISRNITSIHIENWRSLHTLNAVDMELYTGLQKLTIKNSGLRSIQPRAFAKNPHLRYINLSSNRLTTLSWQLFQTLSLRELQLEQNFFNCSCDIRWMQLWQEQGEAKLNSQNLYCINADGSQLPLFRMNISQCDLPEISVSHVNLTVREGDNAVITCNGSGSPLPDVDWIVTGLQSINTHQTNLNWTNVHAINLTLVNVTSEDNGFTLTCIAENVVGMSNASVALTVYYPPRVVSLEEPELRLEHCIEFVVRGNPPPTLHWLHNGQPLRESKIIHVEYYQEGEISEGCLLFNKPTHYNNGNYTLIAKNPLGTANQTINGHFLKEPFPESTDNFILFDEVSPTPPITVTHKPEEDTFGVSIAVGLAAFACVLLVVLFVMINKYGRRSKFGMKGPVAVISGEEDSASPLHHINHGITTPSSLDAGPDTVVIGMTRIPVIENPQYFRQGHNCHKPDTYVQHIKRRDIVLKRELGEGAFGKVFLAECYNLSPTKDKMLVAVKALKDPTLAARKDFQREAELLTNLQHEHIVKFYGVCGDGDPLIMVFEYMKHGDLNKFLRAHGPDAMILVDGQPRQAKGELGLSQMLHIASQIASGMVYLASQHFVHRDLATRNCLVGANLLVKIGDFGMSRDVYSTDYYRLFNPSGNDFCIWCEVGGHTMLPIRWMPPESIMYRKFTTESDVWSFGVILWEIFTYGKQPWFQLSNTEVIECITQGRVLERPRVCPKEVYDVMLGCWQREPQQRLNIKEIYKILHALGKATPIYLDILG

[20] = Apparent clearance in Sprague-Dawley rat at 10 mg/kg, po; format: ADME, organism-based; details: in vivo, read-out: CL(app) (converted)
[21] = system: EOL1; assay: Induction of apoptosis in human EOL-1 cells assessed as cleaved PARP expression level at 3 to 100 nM after 24 hrs by Western blot analysis; format: functional, cell-based
In short: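 Cells exposed to compound or DMSO for the stated periods, then lysed and immunoblotted for PARP and caspase-3 cleavage, with β-actin as loading control. NCI-H1703 stimulation used PDGF AA at 100 ng/mL.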

Chain of Cyclin-dependent kinase 5 (Homo sapiens) (Q00535 whole entry, looked up, the tested form may be a part): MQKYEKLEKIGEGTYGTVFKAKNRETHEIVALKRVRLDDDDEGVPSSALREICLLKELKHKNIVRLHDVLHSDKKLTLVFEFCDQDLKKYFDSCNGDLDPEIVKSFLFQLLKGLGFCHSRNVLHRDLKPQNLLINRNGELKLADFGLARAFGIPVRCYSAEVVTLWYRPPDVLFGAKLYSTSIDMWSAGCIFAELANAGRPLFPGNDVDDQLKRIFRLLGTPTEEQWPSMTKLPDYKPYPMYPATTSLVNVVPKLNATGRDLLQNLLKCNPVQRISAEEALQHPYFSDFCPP

Question: For Cc1ccc(NC(=O)c2ccc(CN(CCN(C)C)C(=O)c3cccnc3)cc2)cc1Nc1nccc(-c2cccnc2)n1, which Activity [1] is on record?
Answer: The Activity was 94%.

Question: What about the Activity [2] of the same compound?
Answer: The Activity was 100%.

Question: What about the Activity [3] of the same compound?
Answer: The Activity was 86%.

Question: And the Activity [4]?
Answer: Its Activity is 83%.

Question: What about the Activity [5] of the same compound?
Answer: The Activity was 84%.

Question: And the Activity [6]?
Answer: Its Activity is 100%.

Question: And the Activity [7]?
Answer: Its Activity is 90%.

Question: What about the Activity [8] of the same compound?
Answer: Its Activity is 100%.

Question: What about the Activity [9] of the same compound?
Answer: Its Activity is 80%.

Question: And the Activity [10]?
Answer: The Activity was 100%.

Question: What about the Activity [11] of the same compound?
Answer: Its Activity is 95%.

Question: What about the Activity [12] of the same compound?
Answer: The Activity was 92%.

Question: And the Activity [13]?
Answer: Its Activity is 76%.

Question: What about the Activity [14] of the same compound?
Answer: Its Activity is 85%.

Question: What about the Activity [15] of the same compound?
Answer: Its Activity is 100%.

Question: What about the Activity [16] of the same compound?
Answer: The Activity was 100%.

Question: And the Activity [17]?
Answer: Its Activity is 100%.

Question: What about the Activity [18] of the same compound?
Answer: Its Activity is 100%.

Question: And the Activity [19]?
Answer: Its Activity is 89%.

Question: And the CL/F [20]?
Answer: Its CL/F is 1450 mL/min/kg.

Question: And the Activity [21]?
Answer: Its Activity is “Active”.

From ChEMBL document CHEMBL4229344 (Eur J Med Chem, 2018)
